Measurements: ChEMBL document CHEMBL3596120, “Discovery of natural alkaloid bouchardatine as a novel inhibitor of adipogenesis/lipogenesis in 3T3-L1 adipocytes” (Bioorg Med Chem, 2015)
The source made the active and inactive calls. No cut-off for these calls is given here.

Assays:
[1] = Reduction in SCD1 protein expression in mouse 3T3L1 cells at 25 uM after 9 days by Western blot method; conditions: 3T3-L1
[2] = Reduction in C/EBPdelta mRNA expression in mouse 3T3L1 cells at 25 uM by RT-PCR method; assay type: functional, cell-based; conditions: 3T3-L1, TDE = time-dependent effect
Procedure, shortened: (§1)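 3T3-L1 preadipocytes grown in DMEM with 10% FBS at 37 °C under 5% CO2. Differentiation starts 2 days post-confluence (day 0) with IBMX, 100 ng/mL dexamethasone and insulin for 3 d, then insulin in 10% FBS/DMEM for 3 d, then basic medium for 3 d. Compound is added on day 0 and renewed at day 3. Vehicle control receives the same volume of DMSO.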

3T3-L1 [3] = experiment: Induction of cell cycle arrest in mouse 3T3L1 cells assessed as accumulation at G2/M phase at 25 uM after 24 hrs by flow cytometry (reference value: 29%); assay type: functional
HepG2 = experiment: Cytotoxicity against human HepG2 cells at 1 to 100 uM by MTT assay; assay type: cell-based; conditions: hepg2, 100 µM
Procedure, shortened: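 HepG2 cells seeded at 7 × 10^3 cells/well. After 24 h, treated with 1, 10, 25, 50 or 100 µM; DMSO vehicle control. After the set time, MTT at 0.5 mg/mL was added for 4 h at 37 °C. Formazan dissolved in DMSO and read at 490 nm. Run in triplicate.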

[4] = Reduction in SCD1 protein expression in mouse 3T3L1 cells at 1 to 50 uM after 9 days by Western blot method; assay type: functional, cell-based; conditions: 3T3-L1
Procedure, shortened: as §1

[5] = Cytotoxicity against mouse 3T3L1 cells at 1 to 50 uM incubated for 1 to 9 days by LDH assay; assay type: cell-based; conditions: 3t3-l1, 50 µM
Procedure, shortened: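 3T3-L1 adipocytes seeded at 7 × 10^3 cells/well, then treated 24 h later with DMSO vehicle as control. LDH in media and in cell lysates measured with a commercial kit. Cytotoxicity = LDH released into medium / maximal LDH release × 100. Maximum: […]. Blank: medium without cells.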

3T3-L1 [6] = experiment: Inhibition of adipogenesis in mouse 3T3L1 cells assessed as reduction in triglyceride content at 25 uM treated on day 3 to 9 by oil Red-O staining based microscopy; assay type: functional, cell-based
Procedure, shortened: (§2)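 After 3T3-L1 differentiation (IBMX/dexamethasone/insulin induction, insulin, then basal medium), cells were PBS-washed and fixed in 4% formalin for 60 min. Stained with filtered Oil Red O for 30 min at room temperature and imaged at 40× objective. Dye eluted with isopropanol and read at 510 nm. Three independent experiments.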

3T3-L1 [7] = experiment: Induction of cell cycle arrest in mouse 3T3L1 cells assessed as accumulation at S phase at 25 uM after 24 hrs by flow cytometry (reference value: 18%); assay type: functional
[8] = Reduction in PPARgamma protein expression in mouse 3T3L1 cells at 25 uM after 3 days by Western blot method; assay type: functional, cell-based; conditions: 3T3-L1
Procedure, shortened: as §1

3T3-L1 [9] = experiment: Increase in AMPKalpha Thr172 phosphorylation in mouse 3T3L1 cells at 25 uM after 9 days by Western blot method; assay type: cell-based
Procedure, shortened: (§3)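 Mouse 3T3-L1 cells taken through the differentiation protocol, with compound or DMSO vehicle given from day 0 and renewed at day 3. Cells lysed on ice for 0.5 h in RIPA with PMSF, Na3VO4, NaF and protease inhibitors, then centrifuged at 12,000g. Lysates run on 12% SDS-PAGE and transferred to PVDF. Blots probed overnight at 4 °C and detected with HRP secondary. Bands quantified by optical density against GAPDH. Three independent experiments.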

3T3-L1 [10] = experiment: Increase in AMPKalpha Thr172 phosphorylation in mouse 3T3L1 cells at 25 uM by Western blot method; assay type: cell-based; conditions: TDE = time-dependent effect
3T3-L1 [11] = experiment: Inhibition of adipogenesis in mouse 3T3L1 cells assessed as reduction in lipid droplets at 1 to 50 uM by oil Red-O staining based microscopy; assay type: functional, cell-based
Procedure, shortened: as §2

3T3-L1 [12] = experiment: Reduction in AMPKalpha2 mRNA expression in mouse 3T3L1 cells at 25 uM after 24 hrs by RT-PCR method; assay type: functional, cell-based
[13] = Reduction in C/EBPbeta mRNA expression in mouse 3T3L1 cells after 72 hrs by RT-PCR method; assay type: functional, cell-based; conditions: 3T3-L1
Procedure, shortened: as §1

3T3-L1 [14] = experiment: Inhibition of adipogenesis in mouse 3T3L1 cells assessed as reduction in lipid content at 25 uM by colorimetric assay; assay type: functional
[15] = Reduction in SREBP-1c protein expression in mouse 3T3L1 cells at 25 uM after 3 days by Western blot method; assay type: functional, cell-based; conditions: 3T3-L1
Procedure, shortened: as §1

3T3-L1 [16] = experiment: Induction of cell cycle arrest in mouse 3T3L1 cells assessed as accumulation at G0/G1 phase at 1 to 50 uM after 24 hrs by flow cytometry; assay type: functional, cell-based
[17] = Reduction in ACC protein expression in mouse 3T3L1 cells at 1 to 50 uM after 9 days by Western blot method; assay type: functional, cell-based; conditions: 3T3-L1
Procedure, shortened: as §3

[18] = Reduction in FAS protein expression in mouse 3T3L1 cells at 1 to 50 uM after 9 days by Western blot method; assay type: functional, cell-based; conditions: 3T3-L1
Procedure, shortened: as §1

[19] = Reduction in C/PPARgamma mRNA expression in mouse 3T3L1 cells at 25 uM by RT-PCR method; assay type: functional, cell-based; conditions: 3T3-L1, TDE = time-dependent effect
Procedure, shortened: as §1

3T3-L1 [20] = experiment: Induction of cell cycle arrest in mouse 3T3L1 cells assessed as accumulation at G2/M phase at 1 to 50 uM by flow cytometry; assay type: functional, cell-based
3T3-L1 [21] = experiment: Inhibition of adipogenesis in mouse 3T3L1 cells assessed as reduction in triglyceride content at 25 uM treated on day 6 to 9 by colorimetric assay; assay type: functional; conditions: 3T3-L1, 144 h
3T3-L1 [22] = experiment: Activation of AMPK in mouse 3T3L1 cells assessed as increase in ACC Ser79 phosphorylation at 25 uM after 9 days by Western blot method; assay type: cell-based
Procedure, shortened: as §3

[23] = Reduction in C/EBPalpha protein expression in mouse 3T3L1 cells at 25 uM after 3 days by Western blot method; assay type: functional, cell-based; conditions: 3T3-L1
Procedure, shortened: as §1

[24] = Reduction in C/EBPalpha protein expression in mouse 3T3L1 cells at 1 to 50 uM by Western blot method; assay type: functional, cell-based; conditions: 3T3-L1
Procedure, shortened: as §3

3T3-L1 [25] = experiment: Inhibition of adipogenesis in mouse 3T3L1 cells assessed as reduction in triglyceride content at 25 uM treated on day 0 to 3 by colorimetric assay; assay type: functional; conditions: 3T3-L1, 0 h
3T3-L1 [26] = experiment: Inhibition of adipogenesis in mouse 3T3L1 cells assessed as reduction in triglyceride content at 25 uM treated on day 0 to 9 by oil Red-O staining based microscopy; assay type: functional, cell-based
Procedure, shortened: as §2

In the case of `O=Cc1c(-c2nc3ccccc3c(=O)[nH]2)[nH]c2ccccc12`, the Activity [1] is reported as “Active”, the Activity [2] is reported as “tde” and the Activity (3T3-L1 [3]) is reported as 57%. The Activity (HepG2) was “Non-toxic”, the Activity [4] was “Active” and the Activity [5] was “Non-toxic”. The inhibition (3T3-L1 [6]) was “Active”, the Activity (3T3-L1 [7]) was 5% and the Activity [8] was “Active”. The Activity (3T3-L1 [9]) was “Active”, the Activity (3T3-L1 [10]) was “tde” and the inhibition (3T3-L1 [11]) was “Active”. The Activity (3T3-L1 [12]) was “Active”, the Activity [13] was “Dose-dependent effect” and the inhibition at 25 µM (3T3-L1 [14]) was 50%. The Activity [15] was “Active”, the Activity (3T3-L1 [16]) was “Dose-dependent effect” and the Activity [17] was “Active”. For the same compound, the Activity [18] was “Active”, the Activity [19] was “tde” and the Activity (3T3-L1 [20]) was “Active”. For the same compound, the inhibition at 25 µM (3T3-L1 [21]) was < 10%, the Activity (3T3-L1 [22]) was “Active” and the Activity [23] was “Active”. The Activity [24] was “Active”, the inhibition at 25 µM (3T3-L1 [25]) was 50% and the inhibition (3T3-L1 [26]) was “Active”.
